Compound activity: PubChem, several laboratories
TAAR1 antagonist = antagonists of human TAAR1; AID 624466; CHO RD-HGA16 TAAR1, Fluo-8 calcium fluorescence, antagonist; Q96RJ0; inhibition, % at 3 µM; 1.5% of 360,000 active;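 active means inhibition above a per-plate cutoff, the mean inhibition of test compounds on that plate plus 3 SD, cut at about 49% in these data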;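 further: 0% = DMSO plus EC80 beta-PEA response and 100% = DMSO alone without agonist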
Target sequence (Q96RJ0 whole entry, looked up): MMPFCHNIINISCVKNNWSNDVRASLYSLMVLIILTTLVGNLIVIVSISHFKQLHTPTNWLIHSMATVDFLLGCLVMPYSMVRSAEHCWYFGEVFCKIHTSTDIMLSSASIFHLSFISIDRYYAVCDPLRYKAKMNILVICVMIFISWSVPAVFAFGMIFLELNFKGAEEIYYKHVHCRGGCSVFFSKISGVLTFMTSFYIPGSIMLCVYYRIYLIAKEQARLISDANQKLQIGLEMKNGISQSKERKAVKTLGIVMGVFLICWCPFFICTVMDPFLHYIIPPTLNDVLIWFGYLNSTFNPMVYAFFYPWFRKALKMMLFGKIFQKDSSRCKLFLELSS
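System: CHO RD-HGA16 cells bearing hTAAR1. Reagent: EC80 β-phenethylamine stimulus. Schedule: seeding 17-24 h prior, 75-min 37 °C, 30-min RT dye loading. Signal: Fluo-8 intracellular calcium dye fluorescence, real-time kinetic reads. Read-out: % inhibition from peak post-agonist over basal fluorescence ratio. Benchmarks: vehicle wells and EC80 agonist wells. Replicates: n of 1.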
MC4R barr agon = human MC4R agonism via beta-arrestin; P32245; U2OS MC4R beta-arrestin complementation, luminescence; percent of melanotan II response, DMSO zero; activation, % at 8.9 µM; 0.98% of 360,000 active;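 active means activation above a per-plate cutoff, the mean activation of sample wells on that plate plus 3 SD, cut at about 8% in these data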
Target sequence (P32245 whole entry, looked up): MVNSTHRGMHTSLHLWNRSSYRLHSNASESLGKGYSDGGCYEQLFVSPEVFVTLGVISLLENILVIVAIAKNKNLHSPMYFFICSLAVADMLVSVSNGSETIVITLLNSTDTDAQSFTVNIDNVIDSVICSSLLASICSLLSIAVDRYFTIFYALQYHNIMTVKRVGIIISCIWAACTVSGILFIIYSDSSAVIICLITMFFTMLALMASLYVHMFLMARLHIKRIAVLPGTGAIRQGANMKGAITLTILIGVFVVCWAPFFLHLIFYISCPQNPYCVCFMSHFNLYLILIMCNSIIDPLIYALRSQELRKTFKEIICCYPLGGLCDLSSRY
TAAR1 ag = agonists of human TAAR1. CHO RD-HGA16 TAAR1, Fluo-8 calcium fluorescence; vehicle wells 0%, saturating PEA agonist 100%. activation, % at 3 µM. 0.99% of 360,000 active. AID 624467;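 active means activation above the mean activation of all test compounds in the run plus 3 SD, cut at about 38% in these data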
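Test system: RD-HGA16 (CHO) cells co-expressing Gα16 and hTAAR1; dosing: one-point dosing at 3 µM (nominal); timing: 17-24 h seeding, 75 min 37 °C dye, 30 min RT; signal: kinetic Fluo-8 calcium fluorescence; read-out basis: % activation relative to PEA EC100 response; controls: DMSO and PEA EC100; replicates: n 1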
MC4R antagonist = antagonists of human melanocortin 4 receptor (MC4R); P32245; 0.48% of 360,000 active; inhibition, % at 6.5 µM; MC4R-expressing cells, MTII-stimulated cAMP, LANCE TR-FRET;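 active means inhibition above its plate's cutoff, the mean of tested wells on that plate plus 3 SD, cut at about 29% in these data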;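 further: 0% = Melanotan II alone and 100% = Melanotan II plus saturating MCL0020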
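system = U2OS cells with stable human MC4R expression | also added = Melanotan II challenge after compound preincubation | dosing = one concentration, 6.5 µM nominal | incubation = compound 30 min, challenge 1 h, detection 1 h | measured by = TR-FRET with Eu-cAMP and labeled anti-cAMP, 671 nm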
Beta2AR agonist = human beta-2 adrenergic receptor agonism by FAP; P07550; Am2.2-beta2AR cells, FAP receptor internalization, flow cytometry; response, % (no concentration beside the values); 0.43% of 340,000 active;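 active means response above a set limit, near 3 SD of response in nonfluorescent compounds, cut at about 42% in these data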
m5-HT2A agonist = mouse HTR2A agonism via beta-arrestin recruitment | P35363 | CHO-K1 mHTR2A beta-arrestin complementation, luminescence; percent of 30 µM serotonin response | activation, % at 7.6 µM | 0.66% of 360,000 active;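 active means activation above a run cutoff, the mean activation of all tested compounds plus 3 SD, cut at about 14% in these data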;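 further: 0% = plate median of compound wells and 100% = 30 µM serotonin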
* = called active by the depositor; x = no result shown. Compounds with a hit are over-represented: about 4.3% of the library has one in this group of screens.

SMILES | TAAR1 antagonist | MC4R barr agon | TAAR1 ag | MC4R antagonist | Beta2AR agonist | m5-HT2A agonist
Cn1c(/C=C/c2ccc(Cl)cc2)nc2ccccc2c1=O | 18 | 9.0* | 2 | -1 | -3 | -3
CCCN(CC(=O)Nc1ccccc1C)C(=O)c1cccc(S(=O)(=O)N2CCc3ccccc3C2)c1 | 59* | -3 | 6 | 13 | 10 | -6
Cc1cc(C)nc(NC(=NCCc2c[nH]c3ccccc23)NC(=O)Nc2ccc(Cl)c(Cl)c2)n1 | -5 | -1 | 6 | 25 | -4 | 5
Cc1onc(-c2ccccc2)c1C(=O)NNC(=S)NC(=O)c1ccc(Br)cc1 | -10 | -6 | 1 | 4 | -2 | -1
COc1ccc(-c2csc(NC(=O)CCN3C(=O)C4CC=CCC4C3=O)n2)cc1OC (configuration not stated) | 34 | -3 | 10 | 7 | 11 | 0
CC(CCCCCCCCC(=O)O)N(CCO)C(=O)OC(C)(C)C (configuration not stated) | 2 | -1 | 0 | 15 | -5 | -1
O=C1NC[C@H](CCCCN2CCN(CC3CCCCC3)C(=O)C2=O)N(CCc2ccccc2)C1=O | -5 | x | 2 | x | x | -3
CN1CCS/C1=C\C=C1/SC(=S)N(CC(=O)O)C1=O | 12 | -3 | 45* | -36 | 18 | -5
CCOC(=O)c1cc(NC(=O)N(CC)C2CCCCC2)c(C)nc1C | x | -1 | x | 8 | 1 | 4
C[C@@H]1CNC(=O)c2c(C(=O)N[C@H](C)c3ccccc3)ncn21 | -2 | -2 | 3 | 1 | x | 5
O=C(Nc1ccc(F)cc1)N1CCN(c2nc3ccccc3s2)CC1 | 36 | -2 | 11 | 14 | 5 | 23*
CC1(C(=O)NC2CCc3ccccc32)CCN1CCc1ccccc1 (configuration not stated) | -22 | 8.6* | 10 | 3 | x | -3
CC(C)(C)OC(=O)N1C[C@@]23C[C@H](c4cccc(F)c4)[C@@H](C[C@@H]2S1(=O)=O)O3 | 6 | x | 2 | x | x | x
CN(c1ccccc1)S(=O)(=O)c1cccc(NC(=O)COc2ccccc2)c1 | 53* | -3 | 7 | 3 | -6 | -2
COc1ccc(Cc2nc(-c3ccc(NC(=O)c4cccnc4)cc3)no2)cc1 | 40 | -1 | 55* | 2 | -2 | -2
CCCC1S/C(=N/N=C/c2cccs2)NC1=O (configuration not stated) | 0 | -1 | 8 | -3 | -1 | -1
O=C(Nc1ccc(Oc2ccccc2)cc1)c1csc([C@H]2C[C@H](O)[C@@H](CO)O2)n1 | 68* | -1 | 13 | 2 | x | -5
N=c1oc2ccc(Br)cc2cc1C(=O)NCc1ccc(F)cc1 | -9 | -1 | 0 | 4 | 3 | 5
CCCCNC(=O)C1CC(c2ccc(C(F)(F)F)cc2)=NO1 (configuration not stated) | -11 | 1 | 12 | 14 | -7 | 4
Cc1cc(C(=O)CN2C(=O)C(=O)N(Cc3ccccc3)C2=O)c(C)n1Cc1ccccc1 | 18 | -4 | 7 | 5 | 12 | 3
CN(C)C(=O)c1ccc(NC(=O)c2cccc(S(=O)(=O)N3CCN(Cc4ccccc4)CC3)c2)cc1 | 14 | 0 | 4 | 7 | -3 | 0
O=C1NC(c2ccccc2)=C(c2nc3ccccc3s2)C(c2ccc(O)cc2)N1 (configuration not stated) | x | 63* | x | 18 | 16 | 9
O=C(CCN1C(=O)/C(=C\c2cccs2)SC1=S)Nc1ccccn1 | 21 | 5 | 44* | 7 | -3 | 0
COc1ccc(N2C(=O)C(Cl)=C(Nc3ccccc3O)C2=O)cc1 | 49* | -2 | 11 | -1 | 5 | -5
COc1ccc(C=NNc2nc3ccccc3s2)cc1 | 6 | 9.1* | 9 | -8 | -1 | -1
SMILES | TAAR1 antagonist | MC4R barr agon | TAAR1 ag | MC4R antagonist | Beta2AR agonist | m5-HT2A agonist
Cc1cc(C)cc(NC(=O)Cn2ncn3c(cc4ccccc43)c2=O)c1 | 12 | 2 | 39* | 1 | 2 | 4
Cc1cc(C)cc(N/C(N)=N/c2nc(C)cc(C)n2)c1 | 24 | -2 | 39* | 2 | 7 | -2
Cc1cc(C)cc(NC(=O)c2ccc(CSc3nnc(C)s3)cc2)c1 | 66* | 0 | 13 | -1 | 3 | -3
CC(C)C[C@H]1COc2cccc(N3CCOCC3)c2S(=O)(=O)N1 | -5 | x | -1 | x | x | x
c1ccc(-c2ccc(CN3CCN(c4ncccn4)CC3)cc2)cc1 | -1 | -1 | 13 | 0 | 6 | 16*
COc1ccc(/C=N/Nc2nc(-c3ccc(C)cc3)c(NC(C)=O)s2)cc1OC | -6 | 0 | 1 | 12 | 13 | -3
Cn1c(/C(C#N)=C(\O)c2ccccc2Cl)nc2ccccc21 | -21 | -1 | -1 | 1 | -26 | -5
Cc1ccc(N/C(N)=N/c2nc(CSc3nnc(N)s3)cc(=O)[nH]2)cc1 | 13 | -1 | 3 | -7 | 4 | 1
COc1ccc2cc(/C=N/NC(=O)CSCc3ccc([N+](=O)[O-])cc3)c(Cl)nc2c1 | 16 | 12* | 10 | 10 | 0 | 0
COC(=O)c1ccc2nc(C3CCCCC3)c(Cc3ccccc3OC)n2c1 | -4 | x | 0 | x | x | x
O=C(NCc1ccccc1)[C@@H]1CCCN1C(=O)[C@H]1CCCN1C(=O)c1ccccc1F | -12 | x | 2 | x | x | x
COc1ccc(NC(=O)CCCCCN2C(=O)c3cccc([N+](=O)[O-])c3C2=O)c(OC)c1 | -15 | 0 | 2 | 16 | -8 | 1
Cc1ccc(NC(=O)c2cnc(N3CCN(c4ccccn4)CC3)c3ccccc23)c(Br)c1 | 72* | -1 | 10 | 3 | 23 | 10
Cc1ccc(-c2nnc(-c3cccc(NC(=O)c4cccs4)c3)o2)cc1 | 52* | 0 | 4 | 2 | -9 | 3
Cc1cc(C)nc(N2CCCC(C(=O)Nc3ccc4c(c3)OCO4)C2)n1 (configuration not stated) | 67* | 0 | 38* | 7 | 10 | 0
Cc1ccc(S(=O)(=O)N2CCCCC2)cc1NCC(=O)Nc1ccc(Br)cc1F | 57* | 5 | 7 | 9 | x | 2
O=C(Nc1ccc(Cc2ccncc2)cc1)c1ccc(Cl)c([N+](=O)[O-])c1 | 74* | -1 | 12 | 15 | 18 | 2
